Data reported in ChEMBL document CHEMBL1122172, “Syntheses and diuretic activity of 1,2-dihydro-2-(3-pyridyl)-3H-pyrido[2,3-d]pyrimidin-4-one and related compounds” (1982).
Where “and” joins values, the source holds several entries; their conditions need not be identical. Equal entries are not always repeated.

Tests used:
Assay type in all cases: functional, Urine
[1] = tested on: Rattus norvegicus; assay: Total Cl- milliequivalents excretion in diuretic test at the dose of 25 mg/kg
Summary of the method: (§1)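 Male Sprague–Dawley rats (195–225 g) were fasted and deprived of water for 18 h. The compound was given orally, dissolved in 25 mL/kg saline; controls got saline alone. Groups of eight were housed as pairs in metabolism cages. Urine volume was read at 2 and 5 h, with total Na+, Cl− and K+ mequiv excreted. Values are mean ± SEM, N = 8.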

[2] = tested on: Rattus norvegicus; assay: Total Na+ milliequivalents excretion in diuretic test at the dose of 25 mg/kg; summary of the method: as §1
[3] = tested on: Rattus norvegicus; assay: Total K+ milliequivalents excretion in diuretic test at the dose of 25 mg/kg; summary of the method: as §1
[4] = tested on: Rattus norvegicus; assay: Diuretic activity by measuring the urinary output at the dose of 25 mg/kg; summary of the method: as §1
[5] = tested on: Rattus norvegicus; assay: Total Cl- milliequivalents excretion in diuretic test at the dose of 50 mg/kg
[6] = tested on: Rattus norvegicus; assay: Diuretic activity by measuring the urinary output at the dose of 50 mg/kg
Summary of the method: (§2)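 Groups of eight male Sprague–Dawley-derived rats, fasted 18 h with water ad libitum, received oral doses by dosing needle in 5% acacia–isotonic saline; the vehicle served as control. Rats were placed in metabolism cages with no food or water, and urine was collected for 5 h. Bladders were then emptied by pulling at the tail base (modified Lipschitz method).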

[7] = tested on: Rattus norvegicus; assay: Diuretic activity by measuring the urinary output at the dose of 400 mg/kg; summary of the method: as §2
[8] = tested on: Rattus norvegicus; assay: Diuretic activity by measuring the urinary output at the dose of 100 mg/kg; summary of the method: as §2
[9] = tested on: Rattus norvegicus; assay: Total Cl- milliequivalents excretion in diuretic test at the dose of 75 mg/kg
[10] = tested on: Rattus norvegicus; assay: Total Na+ milliequivalents excretion in diuretic test at the dose of 75 mg/kg
[11] = tested on: Rattus norvegicus; assay: Diuretic activity by measuring the urinary output at the dose of 75 mg/kg; summary of the method: as §2
[12] = tested on: Rattus norvegicus; assay: Diuretic activity by measuring the urinary output after 5 hr at the dose of 25 mg/kg
Summary of the method: (§3)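 Male Sprague–Dawley rats (195–225 g) were fasted and deprived of water for 18 h, then dosed orally with compound dissolved in 25 mL/kg saline. Controls got 25 mL/kg saline alone. Groups of eight were used, housed two rats per metabolism cage right after dosing. Urine volume was collected at 2 h and 5 h after dosing. Values are mean ± SEM per cage pair, N = 8.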

[13] = tested on: Rattus norvegicus; assay: Diuretic activity by measuring the urinary output after 2 hr at the dose of 25 mg/kg; summary of the method: as §3
[14] = tested on: Rattus norvegicus; assay: Diuretic activity by measuring the urinary output after 2 hr at the dose of 27 mg/kg; summary of the method: as §3
[15] = tested on: Rattus norvegicus; assay: Diuretic activity by measuring the urinary output after 2 hr at the dose of 81 mg/kg; summary of the method: as §3
[16] = tested on: Rattus norvegicus; assay: Total K+ milliequivalents excretion in diuretic test at the dose of 9 mg/kg
Summary of the method: (§4)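 Oral dosing was in 25 mL/kg saline to male Sprague–Dawley rats (195–225 g) after 18 h without food or water, with saline-only controls. Groups of eight were kept two per metabolism cage. Urinary Na+, Cl− and K+ were reported as total mequiv excreted, with electrolyte analysis done externally. Values are mean ± SEM of two rats per cage, N = 8.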

[17] = tested on: Rattus norvegicus; assay: Total Na+ milliequivalents excretion in diuretic test at the dose of 81 mg/kg; summary of the method: as §4
[18] = tested on: Rattus norvegicus; assay: Total Na+ milliequivalents excretion in diuretic test at the dose of 9 mg/kg; summary of the method: as §4
[19] = tested on: Rattus norvegicus; assay: Total Cl- milliequivalents excretion in diuretic test at the dose of 9 mg/kg; summary of the method: as §4
[20] = tested on: Rattus norvegicus; assay: Total Cl- milliequivalents excretion in diuretic test at the dose of 3 mg/kg; summary of the method: as §4
[21] = tested on: Rattus norvegicus; assay: Total K+ milliequivalents excretion in diuretic test at the dose of 27 mg/kg; summary of the method: as §4
[22] = tested on: Rattus norvegicus; assay: Diuretic activity by measuring the urinary output after 2 hr at the dose of 3 mg/kg; summary of the method: as §3
[23] = tested on: Rattus norvegicus; assay: Total Cl- milliequivalents excretion in diuretic test at the dose of 81 mg/kg; summary of the method: as §4
[24] = tested on: Rattus norvegicus; assay: Diuretic activity by measuring the urinary output after 2 hr at the dose of 9 mg/kg; summary of the method: as §3
[25] = tested on: Rattus norvegicus; assay: Total K+ milliequivalents excretion in diuretic test at the dose of 3 mg/kg; summary of the method: as §4
[26] = tested on: Rattus norvegicus; assay: Diuretic activity by measuring the urinary output after 5 hr at the dose of 27 mg/kg; summary of the method: as §3
[27] = tested on: Rattus norvegicus; assay: Total Na+ milliequivalents excretion in diuretic test at the dose of 27 mg/kg; summary of the method: as §4
[28] = tested on: Rattus norvegicus; assay: Diuretic activity by measuring the urinary output after 5 hr at the dose of 9 mg/kg; summary of the method: as §3
[29] = tested on: Rattus norvegicus; assay: Total Na+ milliequivalents excretion in diuretic test at the dose of 3 mg/kg; summary of the method: as §4
[30] = tested on: Rattus norvegicus; assay: Total Cl- milliequivalents excretion in diuretic test at the dose of 27 mg/kg; summary of the method: as §4
[31] = tested on: Rattus norvegicus; assay: Diuretic activity by measuring the urinary output after 5 hr at the dose of 3 mg/kg; summary of the method: as §3
[32] = tested on: Rattus norvegicus; assay: Total K+ milliequivalents excretion in diuretic test at the dose of 81 mg/kg; summary of the method: as §4
[33] = tested on: Rattus norvegicus; assay: Diuretic activity by measuring the urinary output after 5 hr at the dose of 81 mg/kg; summary of the method: as §3
[34] = tested on: Rattus norvegicus; assay: Diuretic activity by measuring the urinary output at the dose of 150 mg/kg; summary of the method: as §2
[35] = tested on: Rattus norvegicus; assay: Total K+ milliequivalents excretion in diuretic test at the dose of 150 mg/kg
[36] = tested on: Rattus norvegicus; assay: Total Na+ milliequivalents excretion in diuretic test at the dose of 150 mg/kg
[37] = tested on: Rattus norvegicus; assay: Total Cl- milliequivalents excretion in diuretic test at the dose of 150 mg/kg
[38] = tested on: Rattus norvegicus; assay: Total K+ milliequivalents excretion in diuretic test at the dose of 75 mg/kg
[39] = tested on: Rattus norvegicus; assay: Total Na+ milliequivalents excretion in diuretic test at the dose of 50 mg/kg
[40] = tested on: Rattus norvegicus; assay: Total K+ milliequivalents excretion in diuretic test at the dose of 50 mg/kg
[41] = tested on: Rattus norvegicus; assay: Diuretic activity by measuring the urinary output at the dose of 40 mg/kg; summary of the method: as §2
[42] = tested on: Rattus norvegicus; assay: Diuretic activity by measuring the urinary output at the dose of 20 mg/kg; summary of the method: as §2

Compound: Cn1cccc1C1NC(=O)c2cccnc2N1 (stereo not given)
- Excretion [1]: 1.4 m equiv
- Excretion [2]: 1.5 m equiv
- Excretion [3]: 0.3 m equiv
- Control [4]: 124%
- Excretion [5]: 1 m equiv
- Control [6]: 113%

Compound: O=C1NC(c2ccco2)Nc2ncccc21 (stereo not given)
- Control [7]: 193%
- Control [4]: 121%
- Control [8]: 194%

Compound: O=C1NC(c2ccc(C(F)(F)F)cc2)Nc2ncccc21 (stereo not given)
- Excretion [1]: 1.4 m equiv
- Excretion [9]: 1.3 m equiv
- Excretion [2]: 1.3 m equiv
- Excretion [3]: 0.4 m equiv
- Control [4]: 106%
- Excretion ([10]; 75 mg/kg): 1.2 m equiv and 0.4 m equiv
- Control [11]: 98%

Compound: CN1C(=O)c2cccnc2NC1c1ccco1 (stereo not given)
- Excretion [1]: 1.8 m equiv
- Excretion [2]: 1.8 m equiv
- Excretion [3]: 0.8 m equiv
- Control [7]: 95%
- Excretion [12]: 12.2 mL
- Control [4]: 209%
- Control [8]: 233%
- Excretion [13]: 4.6 mL

Compound: CC(C)c1ccc(C2NC(=O)c3cccnc3N2)cc1 (stereo not given)
- Excretion [1]: 1.6 m equiv
- Excretion [9]: 1.4 m equiv
- Excretion [2]: 1.5 m equiv
- Excretion [3]: 0.6 m equiv
- Control [4]: 137%
- Excretion ([10]; 75 mg/kg): 1.3 m equiv and 0.6 m equiv
- Control [11]: 114%

Compound: O=C1NC(c2cc(Br)co2)Nc2ncccc21 (stereo not given)
- Control [7]: 110%
- Control [4]: 101%
- Control [8]: 94%

Compound: Oc1nc(-c2ccco2)nc2ncccc12
- Control [7]: 36%
- Control [4]: 167%
- Control [8]: 212%

Compound: O=C1NC(c2cccnc2)Nc2[nH]cnc21 (stereo not given)
- Excretion [1]: 1.3 m equiv
- Excretion [2]: 1.4 m equiv
- Excretion [3]: 0.6 m equiv
- Control [4]: 138%

Compound: O=C1NC(c2cccnc2)Nc2ncccc21 (stereo not given)
- Excretion [14]: 10.4 mL
- Excretion [1]: 2.8 m equiv
- Excretion [15]: 6 mL
- Excretion [2]: 2.5 m equiv
- Excretion [3]: 0.6 m equiv
- Control [7]: 185%
- Excretion [16]: 0.4 m equiv
- Excretion [17]: 2.6 m equiv
- Excretion [18]: 1.1 m equiv
- Excretion [19]: 1.3 m equiv
- Excretion [20]: 1.6 m equiv
- Excretion [12]: 21 mL
- Excretion [21]: 0.6 m equiv
- Control [4]: 221%
- Control [8]: 220%
- Excretion [22]: 4.4 mL
- Excretion [23]: 2.6 m equiv
- Excretion [24]: 3 mL
- Excretion [25]: 0.4 m equiv
- Excretion [26]: 20.1 mL
- Excretion [27]: 2.2 m equiv
- Excretion [13]: 8 mL
- Excretion [28]: 7.6 mL
- Excretion [29]: 1.4 m equiv
- Excretion [30]: 2.6 m equiv
- Excretion [31]: 8.1 mL
- Excretion [32]: 0.4 m equiv
- Excretion [33]: 19.6 mL

Compound: CN1C(=O)c2cccnc2NC1c1cccnc1 (stereo not given)
- Excretion [9]: 1.7 m equiv
- Control [11]: 149%

Compound: CC1(C(=O)NCc2cccnc2)NC(=O)c2ccccc2N1 (stereo not given)
- Control [34]: 120%
- Excretion [35]: 0.5 m equiv
- Excretion [36]: 1.4 m equiv
- Excretion [37]: 1.5 m equiv

Compound: O=C1NC(c2ccccc2)Nc2ncccc21 (stereo not given)
- Excretion [1]: 1.4 m equiv
- Excretion [9]: 1.8 m equiv
- Excretion [2]: 1.3 m equiv
- Excretion [3]: 0.5 m equiv
- Control [4]: 114%
- Control [11]: 146%

Compound: CN(C)C(=O)C1(C)NC(=O)c2ccccc2N1 (stereo not given)
- Control [34]: 100%
- Excretion [35]: 0.4 m equiv
- Excretion [36]: 1.1 m equiv
- Excretion [37]: 1.4 m equiv

Compound: O=C1NC(c2cccnc2)Nc2nccnc21 (stereo not given)
- Excretion [9]: 1.2 m equiv
- Excretion [38]: 0.4 m equiv
- Excretion [10]: 1.2 m equiv
- Control [11]: 97%

Compound: Nc1ccc(C2NC(=O)c3cccnc3N2)cc1 (stereo not given)
- Excretion [39]: 1.5 m equiv
- Excretion [5]: 1.5 m equiv
- Excretion [40]: 0.5 m equiv
- Control [6]: 128%

Compound: O=C1NC(c2cccnc2)Nc2ccccc21 (stereo not given)
- Excretion [1]: 1.1 m equiv
- Excretion [2]: 1 m equiv
- Excretion [3]: 0.4 m equiv
- Control [4]: 96%

Compound: COC(OC)C1(C)NC(=O)c2ccccc2N1 (stereo not given)
- Excretion [1]: 1.2 m equiv
- Excretion [2]: 1.2 m equiv
- Excretion [3]: 0.4 m equiv
- Control [4]: 118%

Compound: O=C1NC(c2ccc([N+](=O)[O-])cc2)Nc2ncccc21 (stereo not given)
- Excretion [1]: 1.3 m equiv
- Excretion [9]: 1.7 m equiv
- Excretion [2]: 1.2 m equiv
- Excretion [3]: 0.4 m equiv
- Control [4]: 110%
- Excretion ([10]; 75 mg/kg): 1.5 m equiv and 0.6 m equiv
- Control [11]: 115%

Compound: NS(=O)(=O)c1cc(C(=O)O)c(NCc2ccco2)cc1Cl [FUROSEMIDE]
- Control [41]: 517%
- Control [42]: 444%
